Measurements: ChEMBL document CHEMBL4406880, “Design, synthesis, and bioactivity of dihydropyrimidine derivatives as kinesin spindle protein inhibitors” (Bioorg Med Chem, 2019)

How the values were obtained:
Assay type in all cases: functional
SK-MEL-5 = experiment: Growth inhibition of human SK-MEL-5 cells assessed as growth percentage at 10 uM incubated for 48 hrs by sulforhodamine B assay relative to control; conditions: SK-MEL-5, 48 h, read-out: Activity
Method in brief: (§1)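 NCI-60 single-dose screen. Cells were grown in RPMI 1640 with 5% FBS and 2 mM L-glutamine and plated at 5,000–40,000 cells/well. After an overnight preincubation at 37 °C in 5% CO2, compound was added at a final 10 µM from a DMSO stock, with DMSO/PBS controls. After 48 h, cells were TCA-fixed and stained with 0.4% SRB, and absorbance was read at 515 nm. Growth is given as a percentage of untreated control.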

NCI-H322M = experiment: Growth inhibition of human NCI-H322M cells assessed as growth percentage at 10 uM incubated for 48 hrs by sulforhodamine B assay relative to control; conditions: read-out: Activity
Method in brief: (§2)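 NCI-60 one-dose screen. Cells in RPMI 1640 with 5% FBS and 2 mM L-glutamine, seeded at 5,000–40,000 cells/well according to doubling time, and preincubated overnight at 37 °C, 5% CO2. A time-zero plate was TCA-fixed at drug addition. Compound from DMSO stock, final 10 µM, 48 h; DMSO vehicle controls. Fixation with TCA, 10% final (16% for suspension cells). SRB stain, Tris solubilization, A515. Result given as % growth versus untreated cells.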

LOX IMVI = experiment: Growth inhibition of human LOXIMVI cells assessed as growth percentage at 10 uM incubated for 48 hrs by sulforhodamine B assay relative to control; conditions: read-out: Activity; method in brief: as §2
EKVX = experiment: Growth inhibition of human EKVX cells assessed as growth percentage at 10 uM incubated for 48 hrs by sulforhodamine B assay relative to control; conditions: read-out: Activity
Method in brief: (§3)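 NCI-60 one-dose screen: cells in RPMI 1640 with 5% FBS and 2 mM L-glutamine, plated at 5,000–40,000 cells/well and preincubated 24 h at 37 °C, 5% CO2. Compound is added from a DMSO stock to a final 10 µM and incubated 48 h. Cells are TCA-fixed and stained with sulforhodamine B, read at 515 nm. Output is % growth versus untreated control, with a time-zero plate.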

SN12C = experiment: Growth inhibition of human SN12C cells assessed as growth percentage at 10 uM incubated for 48 hrs by sulforhodamine B assay relative to control; conditions: read-out: Activity; method in brief: as §1
OVCAR-5 = experiment: Growth inhibition of human OVCAR5 cells assessed as growth percentage at 10 uM incubated for 48 hrs by sulforhodamine B assay relative to control; conditions: OVCAR-5, 48 h, read-out: Activity; method in brief: as §1
U-251 = experiment: Growth inhibition of human U251 cells assessed as growth percentage at 10 uM incubated for 48 hrs by sulforhodamine B assay relative to control; conditions: U-251, 48 h, read-out: Activity; method in brief: as §1
NCI-H460 = experiment: Growth inhibition of human NCI-H460 cells assessed as growth percentage at 10 uM incubated for 48 hrs by sulforhodamine B assay relative to control; conditions: NCI-H460, 48 h, read-out: Activity; method in brief: as §2
ACHN = experiment: Growth inhibition of human ACHN cells assessed as growth percentage at 10 uM incubated for 48 hrs by sulforhodamine B assay relative to control; conditions: read-out: Activity; method in brief: as §3
SF-268 = experiment: Growth inhibition of human SF268 cells assessed as growth percentage at 10 uM incubated for 48 hrs by sulforhodamine B assay relative to control; conditions: SF-268, 48 h, read-out: Activity; method in brief: as §1
SW-620 = experiment: Growth inhibition of human SW620 cells assessed as growth percentage at 10 uM incubated for 48 hrs by sulforhodamine B assay relative to control; conditions: SW-620, 48 h, read-out: Activity; method in brief: as §1
NCI-H522 = experiment: Growth inhibition of human NCI-H522 cells assessed as growth percentage at 10 uM incubated for 48 hrs by sulforhodamine B assay relative to control; conditions: NCI-H522, 48 h, read-out: Activity; method in brief: as §2
UACC-62 = experiment: Growth inhibition of human UACC62 cells assessed as growth percentage at 10 uM incubated for 48 hrs by sulforhodamine B assay relative to control; conditions: UACC-62, 48 h, read-out: Activity; method in brief: as §1
OVCAR-4 = experiment: Growth inhibition of human OVCAR4 cells assessed as growth percentage at 10 uM incubated for 48 hrs by sulforhodamine B assay relative to control; conditions: OVCAR-4, 48 h, read-out: Activity; method in brief: as §2
M14 = experiment: Growth inhibition of human M14 cells assessed as growth percentage at 10 uM incubated for 48 hrs by sulforhodamine B assay relative to control; conditions: M14, 48 h, read-out: Activity; method in brief: as §2
A498 = experiment: Growth inhibition of human A498 cells assessed as growth percentage at 10 uM incubated for 48 hrs by sulforhodamine B assay relative to control; conditions: A498, 48 h, read-out: Activity; method in brief: as §3
SK-OV-3 = experiment: Growth inhibition of human SKOV3 cells assessed as growth percentage at 10 uM incubated for 48 hrs by sulforhodamine B assay relative to control; conditions: SK-OV-3, 48 h, read-out: Activity; method in brief: as §1
SK-MEL-2 = experiment: Growth inhibition of human SK-MEL-2 cells assessed as growth percentage at 10 uM incubated for 48 hrs by sulforhodamine B assay relative to control; conditions: SK-MEL-2, 48 h, read-out: Activity; method in brief: as §1
NCI-H226 = experiment: Growth inhibition of human NCI-H226 cells assessed as growth percentage at 10 uM incubated for 48 hrs by sulforhodamine B assay relative to control; conditions: NCI-H226, 48 h, read-out: Activity; method in brief: as §2
PC-3 = experiment: Growth inhibition of human PC3 cells assessed as growth percentage at 10 uM incubated for 48 hrs by sulforhodamine B assay relative to control; conditions: PC-3, 48 h, read-out: Activity; method in brief: as §1
SNB-75 = experiment: Growth inhibition of human SNB75 cells assessed as growth percentage at 10 uM incubated for 48 hrs by sulforhodamine B assay relative to control; conditions: SNB-75, 48 h, read-out: Activity; method in brief: as §1
HCT-116 = experiment: Growth inhibition of human HCT116 cells assessed as growth percentage at 10 uM incubated for 48 hrs by sulforhodamine B assay relative to control; conditions: HCT-116, 48 h, read-out: Activity; method in brief: as §3
KM12 = experiment: Growth inhibition of human KM12 cells assessed as growth percentage at 10 uM incubated for 48 hrs by sulforhodamine B assay relative to control; conditions: KM12, 48 h, read-out: Activity; method in brief: as §2
SF-295 = experiment: Growth inhibition of human SF295 cells assessed as growth percentage at 10 uM incubated for 48 hrs by sulforhodamine B assay relative to control; conditions: SF-295, 48 h, read-out: Activity; method in brief: as §1
K562 = experiment: Growth inhibition of human K562 cells assessed as growth percentage at 10 uM incubated for 48 hrs by sulforhodamine B assay relative to control; conditions: K562, 48 h, read-out: Activity; method in brief: as §2
Malme-3M = experiment: Growth inhibition of human MALME-3M cells assessed as growth percentage at 10 uM incubated for 48 hrs by sulforhodamine B assay relative to control; conditions: read-out: Activity; method in brief: as §2

SMILES | growth at 10 µM (SK-MEL-5) [%] | growth at 10 µM (NCI-H322M) [%] | growth at 10 µM (LOX IMVI) [%] | growth at 10 µM (EKVX) [%] | growth at 10 µM (SN12C) [%] | growth at 10 µM (OVCAR-5) [%] | growth at 10 µM (U-251) [%] | growth at 10 µM (NCI-H460) [%] | growth at 10 µM (ACHN) [%] | growth at 10 µM (SF-268) [%] | growth at 10 µM (SW-620) [%] | growth at 10 µM (NCI-H522) [%] | growth at 10 µM (UACC-62) [%] | growth at 10 µM (OVCAR-4) [%] | growth at 10 µM (M14) [%] | growth at 10 µM (SK-OV-3) [%] | growth at 10 µM (SK-MEL-2) [%] | growth at 10 µM (NCI-H226) [%] | growth at 10 µM (PC-3) [%] | growth at 10 µM (HCT-116) [%] | other results
CC1=C(C(=O)OC(C)C)C(c2ccc3c(c2)OCO3)NC(=O)N1 (racemic) | 97.6 | 113 | 96.3 | 96.1 | 92.3 | 103 | 100 | 110 | 103 | 104 | 109 | 91.1 | 94.9 | 103 | 104 | 105 | 108 | 101 | 101 | 96.4 | growth at 10 µM (A498): 104%; growth at 10 µM (SNB-75): 105%; growth at 10 µM (KM12): 106%; growth at 10 µM (SF-295): 104%; growth at 10 µM (K562): 119%; growth at 10 µM (Malme-3M): 99.6%
CC1=C(C(=O)OC(C)C)C(c2ccc3c(c2)OCO3)NC(=S)N1 (racemic) | 98.5 | 108 | 97.3 | 94.4 | 105 | 105 | 102 | 110 | 99.3 | 103 | 107 | 86.4 | 85.2 | 98.4 | 99 | 105 | 102 | 84.1 | 86 | 95.6 | growth at 10 µM (A498): 109%; growth at 10 µM (SNB-75): 95.2%; growth at 10 µM (KM12): 108%; growth at 10 µM (SF-295): 95.8%; growth at 10 µM (K562): 107%; growth at 10 µM (Malme-3M): 95.9%
CC1=C(C(=O)c2ccccc2)C(c2ccc3c(c2)OCO3)NC(=O)N1 (racemic) | 98.8 | 99.5 | 97.3 | 95.1 | 97 | 106 | 96.5 | 114 | 108 | 100 | 98.5 | 90.3 | 94.3 | 99.9 | 99.8 | 109 | 105 | 97.4 | 103 | 98.9 | growth at 10 µM (SNB-75): 91.4%; growth at 10 µM (KM12): 99.9%; growth at 10 µM (SF-295): 101%; growth at 10 µM (K562): 92.7%; growth at 10 µM (Malme-3M): 91.7%
COCCOC(=O)C1=C(C)NC(=S)NC1c1ccc2c(c1)OCO2 (racemic) | 97.6 | 101 | 101 | 105 | 104 | 109 | 104 | 112 | 106 | 97.4 | 106 | 94.3 | 102 | 103 | 104 | 103 | 93 | 90.2 | 95.7 | 103 | growth at 10 µM (A498): 96.1%; growth at 10 µM (KM12): 100%; growth at 10 µM (SF-295): 105%; growth at 10 µM (K562): 91.8%; growth at 10 µM (Malme-3M): 108%
CC1=C(C(=O)OCC(C)C)C(c2ccc3c(c2)OCO3)NC(=S)N1 (racemic) | 92.5 | 117 | 96.3 | 104 | 106 | 105 | 97.4 | 110 | 98.5 | 97.8 | 115 | 82.2 | 90.3 | 103 | 120 | 106 | 101 | 97.1 | 84.4 | 101 | growth at 10 µM (A498): 121%; growth at 10 µM (SNB-75): 94.1%; growth at 10 µM (KM12): 99.1%; growth at 10 µM (SF-295): 104%; growth at 10 µM (K562): 90.7%; growth at 10 µM (Malme-3M): 105%
CC1=C(C(=O)OCc2ccccc2)C(c2ccc3c(c2)OCO3)n2c(nc3ccccc32)N1 (racemic) | 25.5 to 28 | 47 to 55 | 34.6 to 38 | 42 to 64.4 | 47.6 to 51 | 53 to 64.4 | 31 to 36.3 | 6.62 to 8 | 36 to 38.4 | 26 to 59.6 | 17.6 to 19 | 8 to 26.3 | 22 to 46.2 | 54 to 73.8 | 28.1 to 35 | 27 to 41.7 | 33 to 47.8 | 58 to 58.2 | 35 to 41.1 | 18.8 to 25 | growth at 10 µM (KM12): 15 to 17.3%; growth at 10 µM (SF-295): 8 to 20.4%; growth at 10 µM (K562): 13.8 to 25%; growth at 10 µM (Malme-3M): 26 to 39.7%
CC1=C(C(=O)OCc2ccccc2)C(c2ccc3c(c2)OCO3)NC(=S)N1 (racemic) | 88.9 | 95.1 | 98.5 | 97.5 | 96.8 | 100 | 95.8 | 96.7 | 98.9 | 97.3 | 94.2 | 89.5 | 91.2 | 84.5 | 102 | 109 | 96.7 | 95.8 | 85.2 | 93.1 | growth at 10 µM (A498): 72.8%; growth at 10 µM (KM12): 91.9%; growth at 10 µM (SF-295): 102%; growth at 10 µM (K562): 75.2%; growth at 10 µM (Malme-3M): 115%
